Measured values from ChEMBL document CHEMBL1255554, “9-Dihydroerythromycins as non-antibiotic motilin receptor agonists” (Bioorg Med Chem Lett, 2010).
pEC50: −log10 of the molar value. ≈ marks a conversion by molar mass, not a printed value.

Assays:
Motilin receptor = Motilin receptor (Oryctolagus cuniculus, UniProt A5A4K8); assay: Agonist activity at motilin receptor in rabbit smooth muscle assessed as increase of muscle contraction; format: functional
[1] = biological target: Motilin receptor (Oryctolagus cuniculus) (UniProt A5A4K8); assay: Agonist activity at motilin receptor in rabbit smooth muscle assessed as increase of muscle contraction at EC90 concentration treated three cycles of administration measured after 4th dose; format: functional
Procedure, shortened: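 Rabbit smooth muscle strip contractility assay. Drug given at its EC90 concentration for three cycles of administration and washout. The contractile response is expressed as % response at the 4th dose.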

Streptococcus pneumoniae = assay: Antibacterial activity against erythromycin-sensitive Streptococcus pneumoniae ATCC 6301; format: functional
Procedure, shortened: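 Minimal growth inhibitory concentration (MIC) determined against the highly erythromycin-sensitive strain Streptococcus pneumoniae ATCC6301.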

hERG (KCNH2) = hERG (KCNH2) (Homo sapiens, UniProt Q12809); assay: Inhibition of human ERG expressed in HEK cells at 30 uM; format: cell-based, HEK293; conditions: HEK cells expressing human ERG
hERG (KCNH2), sequence (Q12809 whole entry): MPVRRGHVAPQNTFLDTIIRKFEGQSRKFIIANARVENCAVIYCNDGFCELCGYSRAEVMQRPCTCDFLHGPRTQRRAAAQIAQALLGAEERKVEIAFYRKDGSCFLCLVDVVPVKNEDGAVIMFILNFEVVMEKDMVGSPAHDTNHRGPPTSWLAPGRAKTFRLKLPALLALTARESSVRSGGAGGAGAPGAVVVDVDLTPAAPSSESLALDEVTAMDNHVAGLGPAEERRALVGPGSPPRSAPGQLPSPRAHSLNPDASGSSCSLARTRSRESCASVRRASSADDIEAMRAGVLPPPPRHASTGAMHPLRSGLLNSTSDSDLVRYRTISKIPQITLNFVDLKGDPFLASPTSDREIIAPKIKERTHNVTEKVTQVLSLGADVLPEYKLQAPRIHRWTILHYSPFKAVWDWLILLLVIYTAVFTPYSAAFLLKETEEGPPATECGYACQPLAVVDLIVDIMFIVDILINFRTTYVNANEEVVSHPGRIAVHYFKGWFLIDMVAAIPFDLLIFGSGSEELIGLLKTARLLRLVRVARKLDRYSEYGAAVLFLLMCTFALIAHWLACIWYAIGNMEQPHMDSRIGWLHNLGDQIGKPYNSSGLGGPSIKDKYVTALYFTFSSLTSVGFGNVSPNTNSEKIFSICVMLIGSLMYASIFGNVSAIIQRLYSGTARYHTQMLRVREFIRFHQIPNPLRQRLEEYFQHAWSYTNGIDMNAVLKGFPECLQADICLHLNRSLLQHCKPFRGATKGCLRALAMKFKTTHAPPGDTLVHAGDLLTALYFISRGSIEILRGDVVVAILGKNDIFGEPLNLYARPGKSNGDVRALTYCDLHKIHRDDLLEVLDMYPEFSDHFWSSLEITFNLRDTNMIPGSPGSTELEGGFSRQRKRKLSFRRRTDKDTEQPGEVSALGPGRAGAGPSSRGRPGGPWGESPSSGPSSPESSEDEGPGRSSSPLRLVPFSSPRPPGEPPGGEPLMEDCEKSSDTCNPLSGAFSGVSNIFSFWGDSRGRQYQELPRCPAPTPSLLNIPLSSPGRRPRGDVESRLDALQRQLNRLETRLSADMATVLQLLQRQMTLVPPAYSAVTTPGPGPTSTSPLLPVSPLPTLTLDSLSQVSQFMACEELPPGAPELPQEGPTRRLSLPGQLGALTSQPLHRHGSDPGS

Motilin receptor (Oryctolagus cuniculus), sequence (A5A4K8 as listed by the source): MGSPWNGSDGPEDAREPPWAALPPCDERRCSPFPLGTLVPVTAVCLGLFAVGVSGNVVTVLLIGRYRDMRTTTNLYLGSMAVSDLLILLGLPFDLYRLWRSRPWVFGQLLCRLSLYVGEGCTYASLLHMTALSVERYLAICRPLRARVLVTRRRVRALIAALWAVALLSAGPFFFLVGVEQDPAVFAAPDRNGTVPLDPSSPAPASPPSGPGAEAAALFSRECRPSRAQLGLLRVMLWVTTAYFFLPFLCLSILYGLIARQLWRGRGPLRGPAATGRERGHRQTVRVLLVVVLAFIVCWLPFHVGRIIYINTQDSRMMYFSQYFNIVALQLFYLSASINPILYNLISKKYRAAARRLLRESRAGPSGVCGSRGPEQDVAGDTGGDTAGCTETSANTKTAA
Motilin receptor, sequence (A5A4K8 whole entry): as the sequence (A5A4K8 as listed by the source) above

Compound | pEC50 (Motilin receptor) | Activity [1] [%] | MIC (Streptococcus pneumoniae) [µg/mL] | inhibition at 30 µM (hERG (KCNH2)) [%]
CC[C@H]1OC(=O)[C@H](C)[C@@H](O[C@@H]2C[C@@](C)(OC)[C@@H](O)[C@H](C)O2)[C@H](C)[C@@H](O[C@@H]2O[C@H](C)C[C@H](N(C)CC(C)C)[C@H]2O)[C@](C)(O)C[C@@H](C)[C@H](O)[C@H](C)[C@@H](O)[C@]1(C)O | 6.44 | 81 |  | 
CC[C@H]1OC(=O)[C@H](C)[C@@H](O[C@@H]2C[C@@](C)(OC)[C@@H](O)[C@H](C)O2)[C@H](C)[C@@H](O[C@@H]2O[C@H](C)C[C@H](N(C)C[C@@H](C)O)[C@H]2O)[C@](C)(O)C[C@@H](C)[C@H](O)[C@H](C)[C@@H](O)[C@]1(C)O | 6.34 | 93 | > 128 | 
CC[C@H]1OC(=O)[C@H](C)[C@@H](O[C@@H]2C[C@@](C)(OC)[C@@H](O)[C@H](C)O2)[C@H](C)[C@@H](O[C@@H]2O[C@H](C)C[C@H](N(C)CCOC)[C@H]2O)[C@](C)(O)C[C@@H](C)[C@H](O)[C@H](C)[C@@H](O)[C@]1(C)O | 5.11 |  |  | 
CC[C@H]1OC(=O)[C@H](C)[C@@H](O[C@@H]2C[C@@](C)(OC)[C@@H](O)[C@H](C)O2)[C@H](C)[C@@H](O[C@@H]2O[C@H](C)C[C@H](N(C)C[C@@H](C)O)[C@H]2O)[C@](C)(O)C[C@@H](C)[C@H](O)[C@H](C)[C@@H](O)[C@H]1C | 6.55 | 89 | > 128 | 38
CC[C@H]1OC(=O)[C@H](C)[C@@H](O[C@@H]2C[C@@](C)(OC)[C@@H](O)[C@H](C)O2)[C@H](C)[C@@H](O[C@@H]2O[C@H](C)C[C@H](N(C)C3CCC3)[C@H]2O)[C@](C)(O)C[C@@H](C)[C@H](O)[C@H](C)[C@@H](O)[C@]1(C)O | 6.46 | 90 | 128 (≈ 165 µM) | 38
CC[C@H]1OC(=O)[C@H](C)[C@@H](O[C@@H]2C[C@@](C)(OC)[C@@H](O)[C@H](C)O2)[C@H](C)[C@@H](O[C@@H]2O[C@H](C)C[C@H](N(C)C[C@H](C)O)[C@H]2O)[C@](C)(O)C[C@@H](C)[C@H](O)[C@H](C)[C@@H](O)[C@H]1C | 6.74 | 70 | > 128 | 
CC[C@H]1OC(=O)[C@H](C)[C@@H](O[C@@H]2C[C@@](C)(OC)[C@@H](O)[C@H](C)O2)[C@H](C)[C@@H](O[C@@H]2O[C@H](C)C[C@H](N(C)CCCO)[C@H]2O)[C@](C)(O)C[C@@H](C)[C@H](O)[C@H](C)[C@@H](O)[C@]1(C)O | 6.15 |  |  | 
CC[C@H]1OC(=O)[C@H](C)[C@@H](O[C@@H]2C[C@@](C)(OC)[C@@H](O)[C@H](C)O2)[C@H](C)[C@@H](O[C@@H]2O[C@H](C)C[C@H](N(C)CC(N)=O)[C@H]2O)[C@](C)(O)C[C@@H](C)[C@H](O)[C@H](C)[C@@H](O)[C@]1(C)O | < 5.30 |  |  | 
CC[C@H]1OC(=O)[C@H](C)[C@@H](O[C@@H]2C[C@@](C)(OC)[C@@H](O)[C@H](C)O2)[C@H](C)[C@@H](O[C@@H]2O[C@H](C)C[C@H](N(C)CCN)[C@H]2O)[C@](C)(O)C[C@@H](C)[C@H](O)[C@H](C)[C@@H](O)[C@]1(C)O | 5.14 |  |  | 
CC[C@H]1OC(=O)[C@H](C)[C@@H](O[C@@H]2C[C@@](C)(OC)[C@@H](O)[C@H](C)O2)[C@H](C)[C@@H](O[C@@H]2O[C@H](C)C[C@H](N(C)CCO)[C@H]2O)[C@](C)(O)C[C@@H](C)[C@H](O)[C@H](C)[C@@H](O)[C@]1(C)O | 6.68 | 86 | 8 (≈ 10.4 µM) | 
CC[C@H]1OC(=O)[C@H](C)[C@@H](O[C@H]2C[C@@](C)(OC)[C@@H](O)[C@H](C)O2)[C@H](C)[C@@H](O[C@@H]2O[C@H](C)C[C@H](N(C)C)[C@H]2O)[C@](C)(O)C[C@@H](C)C(=O)[C@H](C)[C@@H](O)[C@]1(C)O [ERYTHROMYCIN] |  |  | 0.03 (≈ 0.0409 µM) | 
CC[C@H]1OC(=O)[C@H](C)[C@@H](O[C@@H]2C[C@@](C)(OC)[C@@H](O)[C@H](C)O2)[C@H](C)[C@@H](O[C@@H]2O[C@H](C)C[C@H](N(C)C3CCC3)[C@H]2O)[C@](C)(O)C[C@@H](C)[C@H](O)[C@H](C)[C@@H](O)[C@H]1C | 6.52 | 71 | > 128 | 
CC[C@H]1OC(=O)[C@H](C)[C@@H](O[C@@H]2C[C@@](C)(OC)[C@@H](O)[C@H](C)O2)[C@H](C)[C@@H](O[C@@H]2O[C@H](C)C[C@H](N(C)C[C@H](C)O)[C@H]2O)[C@](C)(O)C[C@@H](C)[C@H](O)[C@H](C)[C@@H](O)[C@]1(C)O | 6.44 | 95 | 128 (≈ 164 µM) | 16
C=C(C)CN(C)[C@H]1C[C@@H](C)O[C@@H](O[C@@H]2[C@@H](C)[C@H](O[C@@H]3C[C@@](C)(OC)[C@@H](O)[C@H](C)O3)[C@@H](C)C(=O)O[C@H](CC)[C@@](C)(O)[C@H](O)[C@@H](C)[C@@H](O)[C@H](C)C[C@@]2(C)O)[C@@H]1O | 5.62 |  |  | 
CC[C@H]1OC(=O)[C@H](C)[C@@H](O[C@@H]2C[C@@](C)(OC)[C@@H](O)[C@H](C)O2)[C@H](C)[C@@H](O[C@@H]2O[C@H](C)C[C@H](N(C)CC(C)(C)O)[C@H]2O)[C@](C)(O)C[C@@H](C)[C@H](O)[C@H](C)[C@@H](O)[C@]1(C)O | 7.00 | 89 | > 128 | 25
CC[C@H]1OC(=O)[C@H](C)[C@@H](O[C@@H]2C[C@@](C)(OC)[C@@H](O)[C@H](C)O2)[C@H](C)[C@@H](O[C@@H]2O[C@H](C)C[C@H](N(C)C(C)C)[C@H]2O)[C@](C)(O)C[C@@H](C)[C@H](O)[C@H](C)[C@@H](O)[C@]1(C)O | 6.59 | 76 | 32 (≈ 41.9 µM) | 80
CC[C@H]1OC(=O)[C@H](C)[C@@H](O[C@@H]2C[C@@](C)(OC)[C@@H](O)[C@H](C)O2)[C@H](C)[C@@H](O[C@@H]2O[C@H](C)C[C@H](N(C)CC3(C)CC3)[C@H]2O)[C@](C)(O)C[C@@H](C)[C@H](O)[C@H](C)[C@@H](O)[C@]1(C)O | 5.70 |  | 64 (≈ 81 µM) | 
CC[C@H]1OC(=O)[C@H](C)[C@@H](O[C@@H]2C[C@@](C)(OC)[C@@H](O)[C@H](C)O2)[C@H](C)[C@@H](O[C@@H]2O[C@H](C)C[C@H](NC(C)C)[C@H]2O)[C@](C)(O)C[C@@H](C)[C@H](O)[C@H](C)[C@@H](O)[C@]1(C)O | < 5.30 |  | > 128 | 
CC[C@H]1OC(=O)[C@H](C)[C@@H](O[C@@H]2C[C@@](C)(OC)[C@@H](O)[C@H](C)O2)[C@H](C)[C@@H](O[C@@H]2O[C@H](C)C[C@H](N(C)C3COC3)[C@H]2O)[C@](C)(O)C[C@@H](C)[C@H](O)[C@H](C)[C@@H](O)[C@]1(C)O | 5.24 |  | 32 (≈ 41.1 µM) | 
CC[C@H]1OC(=O)[C@H](C)[C@@H](O[C@@H]2C[C@@](C)(OC)[C@@H](O)[C@H](C)O2)[C@H](C)[C@@H](O[C@@H]2O[C@H](C)C[C@H](N(C)CC(O)CO)[C@H]2O)[C@](C)(O)C[C@@H](C)[C@H](O)[C@H](C)[C@@H](O)[C@]1(C)O (stereo not given in full) | 5.60 |  |  | 
CC[C@H]1OC(=O)[C@H](C)[C@@H](O[C@@H]2C[C@@](C)(OC)[C@@H](O)[C@H](C)O2)[C@H](C)[C@@H](O[C@@H]2O[C@H](C)C[C@H](N(C)CC3CC3)[C@H]2O)[C@](C)(O)C[C@@H](C)[C@H](O)[C@H](C)[C@@H](O)[C@]1(C)O | 6.51 |  | 32 (≈ 41.2 µM) | 
CC[C@H]1OC(=O)[C@H](C)[C@@H](O[C@@H]2C[C@@](C)(OC)[C@@H](O)[C@H](C)O2)[C@H](C)[C@@H](O[C@@H]2O[C@H](C)C[C@H](N(C)C(C)C)[C@H]2O)[C@](C)(O)C[C@@H](C)[C@H](O)[C@H](C)[C@@H](O)[C@H]1C | 6.97 | 79 | 128 (≈ 171 µM) | 
CC[C@H]1OC(=O)[C@H](C)[C@@H](O[C@@H]2C[C@@](C)(OC)[C@@H](O)[C@H](C)O2)[C@H](C)[C@@H](O[C@@H]2O[C@H](C)C[C@H](N(C)CC(C)(C)O)[C@H]2O)[C@](C)(O)C[C@@H](C)[C@H](O)[C@H](C)[C@@H](O)[C@H]1C | 7.00 | 56 | > 128 | 
CC[C@H]1OC(=O)[C@H](C)[C@@H](O[C@@H]2C[C@@](C)(OC)[C@@H](O)[C@H](C)O2)[C@H](C)[C@@H](O[C@@H]2O[C@H](C)C[C@H](N(C)C3CCCC3)[C@H]2O)[C@](C)(O)C[C@@H](C)[C@H](O)[C@H](C)[C@@H](O)[C@]1(C)O | < 5.30 |  | 128 (≈ 162 µM) | 
CC[C@H]1OC(=O)[C@H](C)[C@@H](O[C@@H]2C[C@@](C)(OC)[C@@H](O)[C@H](C)O2)[C@H](C)[C@@H](O[C@@H]2O[C@H](C)C[C@H](NC3CCC3)[C@H]2O)[C@](C)(O)C[C@@H](C)[C@H](O)[C@H](C)[C@@H](O)[C@]1(C)O | < 5.30 |  | 16 (≈ 21 µM) | 
CC[C@H]1OC(=O)[C@H](C)[C@@H](O[C@@H]2C[C@@](C)(OC)[C@@H](O)[C@H](C)O2)[C@H](C)[C@@H](O[C@@H]2O[C@H](C)C[C@H](N(C)CCF)[C@H]2O)[C@](C)(O)C[C@@H](C)[C@H](O)[C@H](C)[C@@H](O)[C@]1(C)O | 5.42 |  |  | 
